Source: publication PMC9177108 (The Oncologist, 2022)

System: patients with recurrent and metastatic nasopharyngeal carcinoma (RM-NPC)
Experiment: Safety and tolerability
Assay type: in vivo, human
Procedure, shortened: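 Safety was the primary endpoint, assessed separately in two randomised arms of pretreated RM-NPC patients given test compound 10 mg orally: daily on a 4-week cycle, or 3 weeks on/1 week off. Adverse events were graded by CTCAE version 4.03. The safety set comprised patients who took at least one dose. TEAEs and TRAEs, including those leading to dose reduction, interruption or discontinuation, were tabulated per arm.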

Q: With `CNC(=O)c1cccc2cc(Oc3ccnc4cc(OCC5(N)CC5)c(OC)cc34)ccc12` [Lucitanib] as the molecule, how does the “patients with at least one TEAE” value (all patients, both arms) read?
A: All patients

Q: And the “serious TRAEs” value (all patients, both arms)?
A: No patients experienced serious TRAEs

Q: What about the “patients with Grade ≥3 related TEAEs” value (all patients, both arms (7/20)) of the same molecule?
A: 35%

Q: And the “TRAE: Hypothyroidism” value (continuous arm)?
A: 60%

Q: And the “grade ≥3 TRAE: decreased platelet count” value (continuous arm)?
A: 10%

Q: What about the “grade ≥3 TRAE: hypertension” value (continuous arm) of the same molecule?
A: 30%

Q: And the “grade ≥3 TRAE: increased AST” value (continuous arm)?
A: 10%

Q: And the “grade ≥3 TRAE: proteinuria” value (continuous arm)?
A: 20%

Q: What about the “patients with at least one treatment-related AE (TRAE)” value (continuous arm) of the same molecule?
A: One hundred

Q: And the “patients with Grade ≥3 related TEAEs” value (continuous arm (5/10))?
A: 50%

Q: And the “patients with Grade ≥3 related TRAEs” value (continuous arm (5/10))?
A: 50%

Q: What about the “Drug-related AE: Cough” value (continuous arm, n = 10) of the same molecule?
A: 2 (20.0) n (%)

Q: And the “Drug-related AE: Diarrhea” value (continuous arm, n = 10)?
A: 3 (30.0) n (%)

Q: What about the “Drug-related AE: Epistaxis” value (continuous arm, n = 10) of the same molecule?
A: 5 (50.0) n (%)

Q: And the “Drug-related AE: Free thyroxine decreased” value (continuous arm, n = 10)?
A: 3 (30.0) n (%)

Q: What about the “Drug-related AE: Hypertension” value (continuous arm, n = 10) of the same molecule?
A: 10 (100.0) n (%)

Q: What about the “Drug-related AE: Hypochloremia” value (continuous arm, n = 10) of the same molecule?
A: 3 (30.0) n (%)

Q: What about the “Drug-related AE: Platelet count decreased” value (continuous arm, n = 10) of the same molecule?
A: 3 (30.0) n (%)

Q: What about the “Drug-related AE: Proteinuria” value (continuous arm, n = 10) of the same molecule?
A: 10 (100.0) n (%)

Q: And the “Drug-related AE: Skin rash” value (continuous arm, n = 10)?
A: 3 (30.0) n (%)

Q: What about the “Drug-related AE: TSH increased” value (continuous arm, n = 10) of the same molecule?
A: 3 (30.0) n (%)

Q: And the “Drug-related adverse events: All” value (continuous arm, n = 10)?
A: 10 (100.0) n (%)

Q: What about the “Grade ≥3 TEAE” value (continuous arm, n = 10) of the same molecule?
A: 5 (50) n (%)

Q: What about the “Grade ≥3 TRAE” value (continuous arm, n = 10) of the same molecule?
A: 5 (50) n (%)

Q: And the “Serious TRAE” value (continuous arm, n = 10)?
A: 0 n (%)

Q: What about the “TRAE lead to dose discontinuation” value (continuous arm, n = 10) of the same molecule?
A: 0 n (%)

Q: And the “TRAE lead to dose interruption” value (continuous arm, n = 10)?
A: 5 (50) n (%)

Q: What about the “TRAE: Hypothyroidism” value (intermittent arm) of the same molecule?
A: 50%

Q: What about the “grade ≥3 TRAE: decreased platelet count” value (intermittent arm) of the same molecule?
A: 0%

Q: And the “grade ≥3 TRAE: hypertension” value (intermittent arm)?
A: 0%

Q: What about the “grade ≥3 TRAE: increased AST” value (intermittent arm) of the same molecule?
A: 0%

Q: And the “grade ≥3 TRAE: proteinuria” value (intermittent arm)?
A: 0%

Q: And the “patients with at least one treatment-related AE (TRAE)” value (intermittent arm)?
A: 90%

Q: What about the “Drug-related AE: AST increased” value (intermittent arm, n = 10) of the same molecule?
A: 0 n (%)

Q: And the “Drug-related AE: Backache” value (intermittent arm, n = 10)?
A: 0 n (%)

Q: And the “Drug-related AE: Cough” value (intermittent arm, n = 10)?
A: 3 (30.0) n (%)

Q: And the “Drug-related AE: Diarrhea” value (intermittent arm, n = 10)?
A: 0 n (%)

Q: What about the “Drug-related AE: Free thyroxine decreased” value (intermittent arm, n = 10) of the same molecule?
A: 1 (10.0) n (%)

Q: What about the “Drug-related AE: Hypochloremia” value (intermittent arm, n = 10) of the same molecule?
A: 1 (10.0) n (%)

Q: And the “Drug-related AE: Hypothyroidism” value (intermittent arm, n = 10)?
A: 5 (50.0) n (%)

Q: And the “Drug-related AE: Platelet count decreased” value (intermittent arm, n = 10)?
A: 1 (10.0) n (%)

Q: And the “Drug-related AE: Proteinuria” value (intermittent arm, n = 10)?
A: 5 (50.0) n (%)

Q: And the “Drug-related AE: Serum creatinine (Scr) increased” value (intermittent arm, n = 10)?
A: 1 (10.0) n (%)

Q: And the “Drug-related AE: Skin rash” value (intermittent arm, n = 10)?
A: 0 n (%)

Q: And the “Drug-related AE: TSH increased” value (intermittent arm, n = 10)?
A: 1 (10.0) n (%)

Q: What about the “Drug-related AE: Weight loss” value (intermittent arm, n = 10) of the same molecule?
A: 0 n (%)

Q: What about the “Grade ≥3 TEAE” value (intermittent arm, n = 10) of the same molecule?
A: 2 (20) n (%)

Q: And the “Grade ≥3 TRAE” value (intermittent arm, n = 10)?
A: 0 n (%)

Q: And the “Serious TRAE” value (intermittent arm, n = 10)?
A: 0 n (%)

Q: And the “TRAE lead to dose discontinuation” value (intermittent arm, n = 10)?
A: 1 (10) n (%)

Q: What about the “TRAE lead to dose interruption” value (intermittent arm, n = 10) of the same molecule?
A: 2 (20) n (%)

Q: And the “TRAE lead to dose reduction” value (intermittent arm, n = 10)?
A: 0 n (%)
